# Experimental data of several laboratories.
# Lines come from different studies, so protocols differ.
# MET M1250T: Hepatocyte growth factor receptor (MET, Homo sapiens, UniProt P08581, M1250T)
# MET Y1235D: Hepatocyte growth factor receptor (MET, Homo sapiens, UniProt P08581, Y1235D)
# MET: Hepatocyte growth factor receptor (MET, Homo sapiens, UniProt P08581)
SMILES,target,effect on,method,concentration,remaining binding
CCN1CCN(Cc2ccc(C(=O)Nc3ccc(C)c(Oc4ccc5c(c4)CC(=O)N5)c3)cc2C(F)(F)F)CC1,MET M1250T,binding,competition with immobilised ligand,1 µM,100%
CN(C)C(=O)Cn1cc(-c2nc(C3(c4ccc(-c5cnc(N)nc5)cc4)CC3)no2)cn1,MET M1250T,cell-free assay,competition with immobilised ligand,1 µM,100%
Nc1ncc2c(n1)-c1c([nH]c3ccc(C#CC4CC4)cc13)CCCC2,MET M1250T,binding,competition with immobilised ligand,1 µM,95%
CC(=O)N1CCC(c2ccc(C(=O)NC3=NCCN3)cc2C(F)(F)F)CC1,MET Y1235D,cell-free assay,competition with immobilised ligand,1 µM,100%
CC1CCCN1c1nccc(-c2cnn3ncccc23)n1 (stereo not drawn),MET,binding,,1 µM,96%
CO[C@@H](C)c1c(Nc2ccc([C@@H](N(C)C(=O)C3CCS(=O)(=O)CC3)C(F)(F)F)cc2)cnc2cc(Cl)nn12,MET M1250T,cell-free assay,competition with immobilised ligand,1 µM,100%
CN(C)c1nccc(-c2cnn3ncccc23)n1,MET Y1235D,binding,,1 µM,90%
CN(C)C(=O)Cn1cc(-c2nc([C@@](C)(c3ccc(-c4cnc(N)nc4)cc3)C3CC3)no2)cn1,MET M1250T,cell-free assay,competition with immobilised ligand,1 µM,93%
O=C(NCCCN1CCOCC1)c1ccc(Nc2ncc(Cl)c(-c3ccc(Cl)s3)n2)cc1,MET M1250T,binding,competition with immobilised ligand,1 µM,13%
c1cncc(-c2cccc(Nc3nccc(NC4CCCCC4)n3)c2)c1,MET,binding,competition with immobilised ligand,10 µM,43%
COc1cc(-c2cn(C3CCc4c(F)cccc4N(CC(F)(F)F)C3=O)nn2)ccc1-n1cnc(C)c1 (stereo not drawn),MET M1250T,cell-free assay,competition with immobilised ligand,1 µM,100%
O=C(NCCCN1CCOCC1)c1ccc(Nc2nccc(-c3cc4ccccc4s3)n2)cc1,MET,binding,competition with immobilised ligand,1 µM,100%
C[C@H]1CCN(c2nccc(-c3cnn4ncccc34)n2)C1,MET Y1235D,binding,,1 µM,100%
O=C(Nc1c[nH]nc1C(=O)NC1CCNCC1)c1cc(F)cc(F)c1,MET Y1235D,binding,competition with immobilised ligand,1 µM,100%
CNC(=O)[C@@H]1CC[C@@H](n2c(-c3ccc4cnccc4c3)nc3ccc(C(=O)NCc4cccc(C(N)=O)c4)cc32)C1,MET Y1235D,binding,competition with immobilised ligand,1 µM,92%
O=C(NCC1CCOCC1)c1n[nH]cc1NC(=O)c1c(F)cccc1F,MET M1250T,binding,competition with immobilised ligand,1 µM,90%
COc1cnc(Nc2cccc(S(N)(=O)=O)c2)nc1N1CCN(c2ccccc2)C(=O)C1,MET Y1235D,binding,competition with immobilised ligand,1 µM,100%
Cc1cnn2ncc(-c3ccnc(N(C)C)n3)c2c1,MET M1250T,binding,,1 µM,61%
O=C(c1ccc(Nc2ncc(Cl)c(-c3ccc(Cl)s3)n2)cc1)N1CCC(N2CCCC2)CC1,MET M1250T,binding,competition with immobilised ligand,1 µM,6.5%
N[C@@H]1CCN(c2nccc(-c3cnn4ncccc34)n2)C1,MET M1250T,binding,,1 µM,100%
COc1ncc2cc3ccccc3nc2c1C#N,MET M1250T,cell-free assay,competition with immobilised ligand,5 µM,100%
N#Cc1ccccc1CSc1nnc2c(n1)[nH]c1ccccc12,MET,binding,competition with immobilised ligand,10 µM,87%
COc1ccnn2ncc(-c3ccnc(N(C)C)n3)c12,MET Y1235D,binding,,1 µM,94%
O=C(c1ccc(Nc2nccc(-c3cc4ccccc4s3)n2)cc1)N1CCC(N2CCCC2)CC1,MET Y1235D,binding,competition with immobilised ligand,1 µM,85%
CC1=C(C#N)[C@@H](c2ccc3[nH]nc(C)c3c2)C(C#N)=C(c2ccc(Cl)cc2)N1,MET,cell-free assay,competition with immobilised ligand,1 µM,17.2%
CN1CCN(c2ccc(Nc3nccc(-c4cccc([N+](=O)[O-])c4)n3)cc2C(F)(F)F)CC1,MET Y1235D,binding,,10 µM,27%
COc1cnc(Nc2cccc(S(N)(=O)=O)c2)nc1N1CCN(c2ccccc2)CC1,MET,binding,competition with immobilised ligand,1 µM,100%
O=C(c1ccc(Nc2ncc(Cl)c(-c3cc4ccccc4s3)n2)cc1)N1CCC(N2CCCC2)CC1,MET,binding,competition with immobilised ligand,1 µM,82%
FC(F)(F)Oc1cccc(-c2cnc3ccc(-c4ccncc4)nn23)c1,MET,cell-free assay,competition with immobilised ligand,5 µM,63%
CCS(=O)(=O)c1cc2cc(C[C@@](O)(CC(C)(C)c3ccc(F)cc3C(N)=O)C(F)(F)F)[nH]c2cn1,MET,cell-free assay,competition with immobilised ligand,1 µM,100%
CN(C)c1nccc(-c2cnc3ncccn23)n1,MET Y1235D,binding,,1 µM,76%
Cc1cnc(Nc2ccc(C(=O)N3CCC(N4CCCC4)CC3)cc2)nc1-c1cc2ccccc2s1,MET,binding,competition with immobilised ligand,1 µM,100%
CNC(=O)Nc1ccc2c(c1)CC[C@@]21OC(=O)N(CC(=O)N(Cc2ccc(F)cc2)[C@@H](C)C(F)(F)F)C1=O,MET Y1235D,cell-free assay,competition with immobilised ligand,1 µM,81%
